Experiment [1] relates to U-937. Nature of the experiment: Induction of cell cycle arrest in human U937 cells assessed as accumulation at subG1 phase at 3 uM after 24 hrs by propidium iodide staining based flow cytometry (reference value: 3.9 +/- 0.8%). Type of experiment: functional.
In experiment [2] the test system is HL-60. In words: Reduction in Bid expression in human HL60 cells by Western blotting method. It is filed as functional, cell-based. An outline of the steps:
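Cells (HL-60, Molt-3 or U937) were incubated with increasing concentrations of compound and harvested at 24 h. Cell lysates were then immunoblotted for Bid and other Bcl-2 family members.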
Background: In western blotting, separated proteins are transferred to a membrane and probed.

Experiment [3] relates to HL-60. Nature of the experiment: Induction of cell cycle arrest in human HL60 cells assessed as accumulation at S phase at 1 uM after 24 hrs by propidium iodide staining based flow cytometry (reference value: 17.9 +/- 0.6%). It is filed as functional.
For experiment [4], the system named is HL-60. In words: Induction of cell cycle arrest in human HL60 cells assessed as accumulation at G1 phase at 3 uM after 48 hrs by propidium iodide staining based flow cytometry (reference value: 60.4 +/- 0.4%). It is filed as functional.
The subject of experiment [5] is U-937. Nature of the experiment: Induction of cell cycle arrest in human U937 cells assessed as accumulation at subG1 phase at 10 uM after 24 hrs by propidium iodide staining based flow cytometry (reference value: 3.9 +/- 0.8%). Type of experiment: functional. On the technique in general: Flow cytometry measures light scatter and fluorescence of single cells or particles in a stream.

For experiment [6], the system named is HL-60. In words: Induction of cell cycle arrest in human HL60 cells assessed as accumulation at S phase at 10 uM after 24 hrs by propidium iodide staining based flow cytometry (reference value: 17.9 +/- 0.6%). It is filed as functional.

Consider one compound from ChEMBL document CHEMBL3352730, “Synthesis and effects on cell viability of flavonols and 3-methyl ether derivatives on human leukemia cells” (Eur J Med Chem, 2014).

The source made the active and inactive calls. The rule behind the calls is not given here.

For the compound `O=c1c(O)c(-c2ccc(Br)cc2)oc2ccccc12`, the Activity in the experiment on U-937 [1] came to 5.5%; in the experiment with HL-60 [3], 20.7%; in the experiment with HL-60 [4], 40.4%; in the experiment with U-937 [5], 13.8%; in the experiment on HL-60 [6] it was 24.1%. Also, the outcome in the experiment on HL-60 [2] was Active.
